Source: ChEMBL document CHEMBL5678802, “Small-molecule p21-activated kinase inhibitor PF-3758309 is a potent inhibitor of oncogenic signaling and tumor growth” (Proc Natl Acad Sci U S A, 2010)
Active and inactive are the calls of the source. No cut-off for these calls is given here.

Legend:
HCT-116 [1] = experiment: Antitumor activity against human HCT-116 cells xenografted in nude mouse assessed as unbound drug concentration for inhibition of tumor growth at 0.12 to 3.3 mg/kg administered via pump for 9 days; assay type: functional; settings: dose 0.12-3.3 mg/kg; time 9 day
[2] = Inhibition of YFP/YFP variant coding sequence fused p53/Pin1 (unknown origin) expressed in HEK293 cells incubated for 8 to 24 hrs by fluorescence based analysis; assay type: cell-based, Homo sapiens
CFPAC-1 = experiment: Antiproliferative activity against human CFPAC-1 cells assessed as inhibition of cell proliferation incubated for 3 days by CellTiter-Glo Luminescent Cell Viability Assay; assay type: functional, cell-based; settings: CFPAC-1, 72 h
How it was run: (§1)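 Cancer cell lines seeded in 384-well plates on day 1; compound added on day 2 and left for 3 days. On day 5 all medium was aspirated, and viable cells were quantified by CellTiter-Glo luminescence, which measures cellular ATP. Dose-dependent effects on proliferation were determined.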

T84 = experiment: Antiproliferative activity against human T84 cells assessed as inhibition of cell proliferation incubated for 3 days by CellTiter-Glo Luminescent Cell Viability Assay; assay type: functional, cell-based; settings: T84, 72 h
How it was run: (§2)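 Cells of each line were plated in 384-well plates on day 1 and exposed to compound from day 2 for 3 days. On day 5 all medium was aspirated. Viable cell number was read by CellTiter-Glo luminescence, which quantifies cellular ATP.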

[3] = biological target: Protein kinase C beta type (Homo sapiens, UniProt P05771); experiment: Inhibition of human PKCbeta1 in presence of ATP by cellular assay
[4] = biological target: T1, Serine/threonine-protein kinase D1 (Homo sapiens, UniProt Q15139); experiment: Inhibition of human PKCmu in presence of ATP
T1 sequence (Q15139 whole entry): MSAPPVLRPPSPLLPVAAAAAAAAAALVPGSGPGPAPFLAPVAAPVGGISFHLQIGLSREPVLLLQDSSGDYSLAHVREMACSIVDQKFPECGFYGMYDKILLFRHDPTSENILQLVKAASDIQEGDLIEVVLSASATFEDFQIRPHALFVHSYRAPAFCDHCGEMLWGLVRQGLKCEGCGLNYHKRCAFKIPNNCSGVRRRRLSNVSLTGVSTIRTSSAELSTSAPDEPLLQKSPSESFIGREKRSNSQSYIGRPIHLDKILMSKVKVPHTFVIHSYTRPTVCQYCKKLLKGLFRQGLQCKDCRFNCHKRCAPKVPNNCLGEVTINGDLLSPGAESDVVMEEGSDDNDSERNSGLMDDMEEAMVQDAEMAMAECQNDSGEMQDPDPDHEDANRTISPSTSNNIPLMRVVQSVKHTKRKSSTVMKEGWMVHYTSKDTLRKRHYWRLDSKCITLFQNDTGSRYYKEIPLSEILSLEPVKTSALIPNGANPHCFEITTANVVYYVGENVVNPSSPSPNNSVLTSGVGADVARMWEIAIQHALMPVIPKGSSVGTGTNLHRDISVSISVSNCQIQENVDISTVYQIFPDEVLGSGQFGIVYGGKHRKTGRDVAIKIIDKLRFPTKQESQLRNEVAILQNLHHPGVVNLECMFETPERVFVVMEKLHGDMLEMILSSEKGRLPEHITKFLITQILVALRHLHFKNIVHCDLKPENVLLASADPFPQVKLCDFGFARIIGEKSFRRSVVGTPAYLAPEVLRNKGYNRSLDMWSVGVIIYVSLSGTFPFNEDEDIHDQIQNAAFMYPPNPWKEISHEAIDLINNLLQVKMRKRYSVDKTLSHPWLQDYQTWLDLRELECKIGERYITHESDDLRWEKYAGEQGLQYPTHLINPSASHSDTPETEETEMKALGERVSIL

HCT-116 [5] = experiment: Antitumor activity against human HCT-116 cells xenografted in nude mouse assessed as reduction in AKT1 phosphorylation at S473 residue at 15 to 150 mg/kg/day administered via pump for 18 hrs by Reverse-Phase protein array analysis; assay type: functional, organism-based; settings: dose 15-150 mg/kg/day
MCF7 = experiment: Antiproliferative activity against human MCF7 cells assessed as inhibition of cell proliferation incubated for 3 days by CellTiter-Glo Luminescent Cell Viability Assay; assay type: functional, cell-based; settings: MCF7, 72 h; how it was run: as §1
NCI-H1734 = experiment: Antiproliferative activity against human NCI-H1734 cells assessed as inhibition of cell proliferation incubated for 3 days by CellTiter-Glo Luminescent Cell Viability Assay; assay type: functional, cell-based; settings: NCI-H1734, 72 h; how it was run: as §2
[6] = biological target: Protein kinase C theta type (Homo sapiens, UniProt Q04759); experiment: Inhibition of human PKCtheta in presence of ATP relative to control; settings: concentration not given here
HCT-116 [7] = experiment: Antitumor activity against human HCT-116 cells xenografted in nude mouse assessed as reduction in Src phosphorylation at Y527 residue at 15 to 150 mg/kg/day administered via pump for 18 hrs by Reverse-Phase protein array analysis; assay type: functional, organism-based; settings: dose 15-150 mg/kg/day
ASPC1 = experiment: Antiproliferative activity against human ASPC1 cells assessed as inhibition of cell proliferation incubated for 3 days by CellTiter-Glo Luminescent Cell Viability Assay; assay type: functional, cell-based; settings: ASPC1, 72 h; how it was run: as §1
NCI-H2087 = experiment: Inhibition of anchorage independent cell growth in human NCI-H2087 cells incubated for 6 days by Alamar blue reagent based fluorescence plate reader analysis; assay type: functional; settings: NCI-H2087, 144 h
HCC827 = experiment: Inhibition of anchorage independent cell growth in human HCC827 cells incubated for 6 days by Alamar blue reagent based fluorescence plate reader analysis; assay type: functional; settings: HCC827, 144 h
HCC38 = experiment: Antiproliferative activity against human HCC38 cells assessed as inhibition of cell proliferation incubated for 3 days by CellTiter-Glo Luminescent Cell Viability Assay; assay type: functional, cell-based; settings: HCC38, 72 h; how it was run: as §1
HCT-116 [8] = experiment: Induction of cell cycle arrest in human HCT-116 cells assessed as accumulation of cells at G0/G1 phase at 100 nM measured after 48 hrs by fluorescence activated cell sorter analysis (reference value: 50.74%); assay type: functional
M24met = experiment: Antitumor activity against human M24met cells xenografted in nude mouse assessed as tumor growth inhibition at 15 mg/kg, po administered once daily for 9 to 18 days relative to control; assay type: functional; settings: time 9-18 day, read-out: TGI
[9] = biological target: AMP-activated protein kinase (AMPK) alpha-1/beta-1/gamma-1 (Homo sapiens, UniProt P54619+Q13131+Q9Y478); experiment: Inhibition of human AMPK alpha1/beta1/gamma1 in presence of ATP; assay type: protein-complex assay
NCI-H1755 = experiment: Antiproliferative activity against human NCI-H1755 cells assessed as inhibition of cell proliferation incubated for 3 days by CellTiter-Glo Luminescent Cell Viability Assay; assay type: functional, cell-based; settings: NCI-H1755, 72 h; how it was run: as §2
[10] = biological target: Tumour suppressor p53/oncoprotein Mdm2 (Homo sapiens, UniProt P04637+Q00987); experiment: Inhibition of YFP/YFP variant coding sequence fused p53/Mdm2 (unknown origin) expressed in HEK293 cells incubated for 8 to 24 hrs by fluorescence based analysis; assay type: cell-based
HCT-116 [11] = experiment: Antitumor activity against human HCT-116 cells xenografted in nude mouse assessed as reduction in BAD phosphorylation at S136 residue at 15 to 150 mg/kg/day administered via pump for 18 hrs by Reverse-Phase protein array analysis; assay type: functional, organism-based; settings: dose 15-150 mg/kg/day

Sequence of Protein kinase C beta type (P05771 whole entry): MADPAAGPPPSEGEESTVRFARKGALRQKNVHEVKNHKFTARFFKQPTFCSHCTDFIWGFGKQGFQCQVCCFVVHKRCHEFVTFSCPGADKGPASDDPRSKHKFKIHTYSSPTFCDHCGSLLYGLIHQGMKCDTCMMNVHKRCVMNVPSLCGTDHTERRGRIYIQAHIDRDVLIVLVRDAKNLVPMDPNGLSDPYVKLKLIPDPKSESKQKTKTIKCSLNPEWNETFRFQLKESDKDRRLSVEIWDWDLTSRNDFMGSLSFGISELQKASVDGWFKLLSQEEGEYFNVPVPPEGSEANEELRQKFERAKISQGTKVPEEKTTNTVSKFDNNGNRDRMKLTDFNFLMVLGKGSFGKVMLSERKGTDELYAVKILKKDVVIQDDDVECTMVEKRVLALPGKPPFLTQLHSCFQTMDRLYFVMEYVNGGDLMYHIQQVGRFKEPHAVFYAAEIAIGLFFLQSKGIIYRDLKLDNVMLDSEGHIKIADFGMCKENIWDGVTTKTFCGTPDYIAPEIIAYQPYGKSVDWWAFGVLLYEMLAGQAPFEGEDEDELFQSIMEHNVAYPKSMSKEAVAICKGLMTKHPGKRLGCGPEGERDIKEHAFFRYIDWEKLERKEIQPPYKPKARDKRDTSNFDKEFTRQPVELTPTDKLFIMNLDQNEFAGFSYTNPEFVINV
Sequence of Tumour suppressor p53/oncoprotein Mdm2 (P04637 whole entry, looked up, stated change not applied, the tested form may be a part): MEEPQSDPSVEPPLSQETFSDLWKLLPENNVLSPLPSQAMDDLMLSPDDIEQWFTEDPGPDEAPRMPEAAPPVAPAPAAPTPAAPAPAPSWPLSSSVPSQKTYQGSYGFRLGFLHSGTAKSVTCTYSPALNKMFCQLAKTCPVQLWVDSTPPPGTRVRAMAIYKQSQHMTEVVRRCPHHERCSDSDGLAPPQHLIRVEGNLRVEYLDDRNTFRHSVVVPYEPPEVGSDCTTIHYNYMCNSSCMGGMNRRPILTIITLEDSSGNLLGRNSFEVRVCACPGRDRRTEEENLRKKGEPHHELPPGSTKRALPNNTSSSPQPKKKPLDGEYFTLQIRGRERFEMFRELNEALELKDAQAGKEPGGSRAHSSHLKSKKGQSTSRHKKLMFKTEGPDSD
Sequence of Tumour suppressor p53/oncoprotein Mdm2 (Q00987 whole entry, looked up, stated change not applied, the tested form may be a part): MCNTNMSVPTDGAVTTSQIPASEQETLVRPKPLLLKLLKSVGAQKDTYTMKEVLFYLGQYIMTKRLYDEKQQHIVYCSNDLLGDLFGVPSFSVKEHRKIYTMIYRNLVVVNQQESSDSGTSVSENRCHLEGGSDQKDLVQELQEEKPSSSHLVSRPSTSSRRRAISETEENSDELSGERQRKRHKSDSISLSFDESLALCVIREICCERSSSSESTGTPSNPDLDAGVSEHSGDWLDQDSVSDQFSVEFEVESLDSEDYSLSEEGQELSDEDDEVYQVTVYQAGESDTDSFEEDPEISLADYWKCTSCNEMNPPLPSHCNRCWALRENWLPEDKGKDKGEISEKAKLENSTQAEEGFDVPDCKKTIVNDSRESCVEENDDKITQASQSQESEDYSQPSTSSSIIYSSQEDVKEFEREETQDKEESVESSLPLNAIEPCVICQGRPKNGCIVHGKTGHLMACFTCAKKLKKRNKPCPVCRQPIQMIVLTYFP
Sequence of AMP-activated protein kinase (AMPK) alpha-1/beta-1/gamma-1 (P54619 whole entry): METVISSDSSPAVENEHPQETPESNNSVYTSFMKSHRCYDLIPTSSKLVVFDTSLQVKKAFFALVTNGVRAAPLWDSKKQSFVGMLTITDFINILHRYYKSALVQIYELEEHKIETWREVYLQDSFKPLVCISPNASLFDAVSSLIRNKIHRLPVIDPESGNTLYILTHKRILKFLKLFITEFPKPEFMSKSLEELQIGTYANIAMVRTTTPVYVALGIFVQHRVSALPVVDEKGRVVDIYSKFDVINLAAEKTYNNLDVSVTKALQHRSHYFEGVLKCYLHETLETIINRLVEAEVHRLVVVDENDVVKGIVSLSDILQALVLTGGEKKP
Sequence of AMP-activated protein kinase (AMPK) alpha-1/beta-1/gamma-1 (Q9Y478 whole entry): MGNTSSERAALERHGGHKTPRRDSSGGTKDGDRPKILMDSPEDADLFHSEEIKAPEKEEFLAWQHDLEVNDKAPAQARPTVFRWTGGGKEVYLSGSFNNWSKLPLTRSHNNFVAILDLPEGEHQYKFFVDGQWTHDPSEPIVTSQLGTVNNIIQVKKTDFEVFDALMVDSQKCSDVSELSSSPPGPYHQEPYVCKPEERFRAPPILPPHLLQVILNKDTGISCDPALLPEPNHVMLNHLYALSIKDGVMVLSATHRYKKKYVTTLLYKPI
Sequence of AMP-activated protein kinase (AMPK) alpha-1/beta-1/gamma-1 (Q13131 whole entry): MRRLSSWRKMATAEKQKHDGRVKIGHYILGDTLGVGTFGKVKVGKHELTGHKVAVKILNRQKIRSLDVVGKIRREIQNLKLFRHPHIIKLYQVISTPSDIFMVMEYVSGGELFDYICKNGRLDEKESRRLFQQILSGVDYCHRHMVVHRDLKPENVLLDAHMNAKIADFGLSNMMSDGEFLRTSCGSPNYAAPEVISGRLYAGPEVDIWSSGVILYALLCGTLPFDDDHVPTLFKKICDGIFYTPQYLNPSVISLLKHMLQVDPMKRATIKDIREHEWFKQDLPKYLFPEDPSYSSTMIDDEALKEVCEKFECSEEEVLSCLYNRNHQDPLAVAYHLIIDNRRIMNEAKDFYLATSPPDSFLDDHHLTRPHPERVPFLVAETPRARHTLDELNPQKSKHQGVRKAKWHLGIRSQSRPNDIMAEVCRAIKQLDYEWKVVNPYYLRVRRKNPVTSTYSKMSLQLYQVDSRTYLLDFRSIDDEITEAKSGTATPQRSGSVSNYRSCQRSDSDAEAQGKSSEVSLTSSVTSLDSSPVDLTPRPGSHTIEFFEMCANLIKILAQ
Sequence of Protein kinase C theta type (Q04759 whole entry, looked up): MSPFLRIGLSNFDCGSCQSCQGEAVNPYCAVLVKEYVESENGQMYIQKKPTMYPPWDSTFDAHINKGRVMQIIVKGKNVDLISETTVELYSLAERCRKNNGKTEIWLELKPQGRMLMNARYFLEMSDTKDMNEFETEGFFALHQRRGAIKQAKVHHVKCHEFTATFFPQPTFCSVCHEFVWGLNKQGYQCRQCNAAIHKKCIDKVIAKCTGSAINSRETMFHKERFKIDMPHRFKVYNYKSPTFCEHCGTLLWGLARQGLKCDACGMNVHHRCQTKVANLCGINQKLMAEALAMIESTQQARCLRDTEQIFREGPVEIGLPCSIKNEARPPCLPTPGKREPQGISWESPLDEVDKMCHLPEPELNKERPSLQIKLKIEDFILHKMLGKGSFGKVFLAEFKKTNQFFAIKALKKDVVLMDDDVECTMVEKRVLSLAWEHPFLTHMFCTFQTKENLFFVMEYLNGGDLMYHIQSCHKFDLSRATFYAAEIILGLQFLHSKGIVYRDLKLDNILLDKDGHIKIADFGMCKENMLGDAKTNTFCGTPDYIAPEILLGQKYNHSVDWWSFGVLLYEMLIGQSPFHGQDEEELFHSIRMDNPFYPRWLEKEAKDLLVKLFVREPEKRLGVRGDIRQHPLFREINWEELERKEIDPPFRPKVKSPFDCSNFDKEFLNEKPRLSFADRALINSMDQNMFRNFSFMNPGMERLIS

IC50 [2]: 0.0057 µM | IC50 [3]: 2.49 µM | IC50 [4]: 0.021 µM | IC50 (MCF7): 0.0446 µM | IC50 (NCI-H1734): 0.0041 µM | inhibition [6]: 98% | IC50 (ASPC1): 1.8 µM | IC50 (NCI-H2087): 0.00136 µM | IC50 (HCC827): 0.00218 µM | IC50 (HCC38): 0.00052 µM | IC50 [9]: 0.001 µM | IC50 (NCI-H1755): 0.015 µM | IC50 [10]: 0.0056 µM
SMILES: Cc1nc(Nc2n[nH]c3c2CN(C(=O)N[C@H](CN(C)C)c2ccccc2)C3(C)C)c2sccc2n1 [PF-03758309]
fIC50 (HCT-116 [1]): 0.4 nM | IC50 (CFPAC-1): 1.32 µM | IC50 (T84): 0.089 µM | Activity (HCT-116 [5]): Active | Activity (HCT-116 [7]): Active | Activity (HCT-116 [8]): 49.41% | inhibition in vivo at 15 mg/kg (M24met): 72% | Activity (HCT-116 [11]): Active
